Data published in ChEMBL document CHEMBL6153131, “Rational Design and Optimization of a Potent IDO1 Proteolysis Targeting Chimera (PROTAC)” (J Med Chem, 2025).
Activity calls are given as the source filed them. No cut-off for these calls is given here.

Columns and labels:
[1] = molecular target: T1, Protein cereblon/Indoleamine 2,3-dioxygenase 1 (Homo sapiens, UniProt P14902+Q96SW2); assay: PROTAC activity at CRBN/IDO1 in human SW1990 cells assessed as induction of IDO1 degradation at 100 nM pretreated with IFN-gamma for 24 hrs followed by compound addition and measured after 24 hrs by Western blotting analysis; type: cell-based
Target sequence in this assay (P14902 whole entry, looked up): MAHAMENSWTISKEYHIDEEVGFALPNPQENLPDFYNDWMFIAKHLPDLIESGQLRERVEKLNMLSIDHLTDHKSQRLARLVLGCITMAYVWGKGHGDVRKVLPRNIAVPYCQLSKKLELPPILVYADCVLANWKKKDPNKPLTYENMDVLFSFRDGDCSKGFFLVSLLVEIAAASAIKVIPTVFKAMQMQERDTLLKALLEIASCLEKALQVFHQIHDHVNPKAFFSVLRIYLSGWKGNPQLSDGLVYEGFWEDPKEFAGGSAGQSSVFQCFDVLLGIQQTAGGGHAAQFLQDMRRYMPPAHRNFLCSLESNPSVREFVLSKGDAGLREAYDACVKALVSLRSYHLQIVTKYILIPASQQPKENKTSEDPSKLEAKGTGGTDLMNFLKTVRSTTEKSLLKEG
Target sequence in this assay (Q96SW2 whole entry, looked up): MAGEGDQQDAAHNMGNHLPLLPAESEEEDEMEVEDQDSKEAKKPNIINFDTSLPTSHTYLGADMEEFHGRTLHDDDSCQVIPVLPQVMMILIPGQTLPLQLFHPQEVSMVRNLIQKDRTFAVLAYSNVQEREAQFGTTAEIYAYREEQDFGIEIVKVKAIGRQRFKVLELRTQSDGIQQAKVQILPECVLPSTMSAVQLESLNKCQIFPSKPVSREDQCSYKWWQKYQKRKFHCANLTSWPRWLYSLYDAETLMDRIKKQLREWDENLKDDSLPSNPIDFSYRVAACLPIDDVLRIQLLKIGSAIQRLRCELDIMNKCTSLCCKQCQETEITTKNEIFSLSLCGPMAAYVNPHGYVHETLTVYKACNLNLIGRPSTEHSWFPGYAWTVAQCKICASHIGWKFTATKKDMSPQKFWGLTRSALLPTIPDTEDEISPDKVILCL

[2] = molecular target: T1, Protein cereblon/Indoleamine 2,3-dioxygenase 1; assay: PROTAC activity at CRBN/IDO1 in human PC-3 cells assessed as induction of IDO1 degradation at 100 nM pretreated with IFN-gamma for 24 hrs followed by compound addition and measured after 24 hrs by Western blotting analysis; type: cell-based
Target sequence in this assay (P14902 whole entry, looked up): as the sequence (P14902 whole entry, looked up) above
Target sequence in this assay (Q96SW2 whole entry, looked up): as the sequence (Q96SW2 whole entry, looked up) above

[3] = molecular target: T1, Protein cereblon/Indoleamine 2,3-dioxygenase 1; assay: PROTAC activity at CRBN/N-terminal HiBiT-tagged IDO1 (unknown origin) transfected in human U87 cells assessed as induction of IDO1 degradation by measuring maximum efficacy pretreated with IFN-gamma for 24 hrs followed by compound addition and measured after 24 hrs by Nano-Glo HiBiT assay relative to control; type: cell-based
Summary of the method: (§1)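 U87 cells carrying HiBiT knocked in by CRISPR/Cas9 at the IDO1 N-terminus, treated for 24 h. Degradation read as loss of luminescence. DC50 fitted from the lowest concentration up to maximal degradation, excluding hook-effect points; triplicate mean ± SD.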
Target sequence in this assay (P14902 whole entry, looked up): as the sequence (P14902 whole entry, looked up) above
Target sequence in this assay (Q96SW2 whole entry, looked up): as the sequence (Q96SW2 whole entry, looked up) above

[4] = molecular target: T1, Protein cereblon/Indoleamine 2,3-dioxygenase 1; assay: PROTAC activity at CRBN/N-terminal HiBiT-tagged IDO1 (unknown origin) transfected in human U87 cells assessed as induction of IDO1 degradation pretreated with IFN-gamma for 24 hrs followed by compound addition and measured after 24 hrs by Nano-Glo HiBiT assay; type: cell-based; summary of the method: as §1
Target sequence in this assay (P14902 whole entry): as the sequence (P14902 whole entry, looked up) above
Target sequence in this assay (Q96SW2 whole entry): as the sequence (Q96SW2 whole entry, looked up) above

[5] = molecular target: T1, Protein cereblon/Indoleamine 2,3-dioxygenase 1; assay: PROTAC activity at CRBN/IDO1 in human SK-OV-3 cells assessed as induction of IDO1 degradation at 100 nM pretreated with IFN-gamma for 24 hrs followed by compound addition and measured after 24 hrs by Western blotting analysis; type: cell-based
Target sequence in this assay (P14902 whole entry, looked up): as the sequence (P14902 whole entry, looked up) above
Target sequence in this assay (Q96SW2 whole entry, looked up): as the sequence (Q96SW2 whole entry, looked up) above

[6] = molecular target: T1, Protein cereblon/Indoleamine 2,3-dioxygenase 1; assay: PROTAC activity at CRBN/IDO1 in human U87 cells assessed as induction of IDO1 degradation by measuring remaining activity at 50 nM pretreated with IFN-gamma for 24 hrs followed by compound addition and measured after 24 hrs by Western blotting analysis (reference value: 100%); type: cell-based
Target sequence in this assay (P14902 whole entry, looked up): as the sequence (P14902 whole entry, looked up) above
Target sequence in this assay (Q96SW2 whole entry, looked up): as the sequence (Q96SW2 whole entry, looked up) above

[7] = molecular target: T1, Protein cereblon/Indoleamine 2,3-dioxygenase 1; assay: PROTAC activity at CRBN/IDO1 in human PDX-6 cells assessed as induction of IDO1 degradation at 100 nM pretreated with IFN-gamma for 24 hrs followed by compound addition and measured after 24 hrs by Western blotting analysis; type: cell-based
Target sequence in this assay (P14902 whole entry, looked up): as the sequence (P14902 whole entry, looked up) above
Target sequence in this assay (Q96SW2 whole entry, looked up): as the sequence (Q96SW2 whole entry, looked up) above

[8] = molecular target: T1, Protein cereblon/Indoleamine 2,3-dioxygenase 1; assay: PROTAC activity at CRBN/IDO1 in human MDA-MB-231 cells assessed as induction of IDO1 degradation at 100 nM pretreated with IFN-gamma for 24 hrs followed by compound addition and measured after 24 hrs by Western blotting analysis; type: cell-based
[9] = molecular target: T1, Protein cereblon/Indoleamine 2,3-dioxygenase 1; assay: PROTAC activity at CRBN/IDO1 in human U87 cells assessed as induction of IDO1 degradation by measuring remaining activity at 25 nM pretreated with IFN-gamma for 24 hrs followed by compound addition and measured after 24 hrs by Western blotting analysis (reference value: 100%); type: cell-based
[10] = molecular target: T1, Protein cereblon/Indoleamine 2,3-dioxygenase 1; assay: PROTAC activity at CRBN/IDO1 in human U87 cells overexpressing GFP-fused IDO1 assessed as induction of IDO1 degradation at 100 nM pretreated with IFN-gamma for 24 hrs followed by compound addition and measured after 24 hrs by Western blotting analysis; type: cell-based
[11] = molecular target: T1, Protein cereblon/Indoleamine 2,3-dioxygenase 1; assay: PROTAC activity at CRBN/IDO1 in human KNS-42 cells assessed as induction of IDO1 degradation at 100 nM pretreated with IFN-gamma for 24 hrs followed by compound addition and measured after 24 hrs by Western blotting analysis; type: cell-based
[12] = molecular target: T1, Protein cereblon/Indoleamine 2,3-dioxygenase 1; assay: PROTAC activity at CRBN/IDO1 in human PDX-38 cells assessed as induction of IDO1 degradation at 100 nM pretreated with IFN-gamma for 24 hrs followed by compound addition and measured after 24 hrs by Western blotting analysis; type: cell-based
[13] = molecular target: T1, Protein cereblon/Indoleamine 2,3-dioxygenase 1; assay: PROTAC activity at CRBN/IDO1 in human U87 cells assessed as induction of IDO1 degradation by measuring remaining activity at 100 nM pretreated with IFN-gamma for 24 hrs followed by compound addition and measured after 24 hrs by Western blotting analysis (reference value: 100%); type: cell-based
Protein cereblon = Protein cereblon (Homo sapiens, UniProt Q96SW2); assay: Binding affinity to CRBN (unknown origin) assessed as dissociation constant by Biolayer Interferometry assay
Protein cereblon, sequence (Q96SW2 whole entry): as the sequence (Q96SW2 whole entry, looked up) above

Compound	Activity [1]	Activity [2]	Emax [3] [%]	DC50 [4] [nM]	Activity [5]	Activity [6] [%]	Activity [7]	Activity [8]	Activity [9] [%]	Activity [10]	Activity [11]	Activity [12]	Activity [13] [%]	Kd (Protein cereblon) [nM]
C[C@@H](C(=O)Nc1cccc(OC2CCN(C(=O)CN3CCC(N4CCN(c5ccc6c(c5)C(=O)N(C5CCC(=O)N(C)C5=O)C6=O)CC4)CC3)CC2)c1)[C@H]1CC[C@@H](c2ccnc3ccc(F)cc32)CC1 (stereo partly specified)	inactive	inactive	< 10	> 10000	inactive	125	inactive	inactive	99	inactive	inactive	inactive	162	–
C[C@@H](C(=O)Nc1ccc(OC2CCN(C(=O)CCOCCOCCNc3cccc4c3C(=O)N(C3CCC(=O)NC3=O)C4=O)CC2)cc1)[C@H]1CC[C@@H](c2ccnc3ccc(F)cc32)CC1 (stereo partly specified)	–	–	79	430	–	–	–	–	–	–	–	–	–	290
